Experimental data gathered from unrelated publications.
Compare with care: the assays were run in different laboratories.
Target: Receptor tyrosine-protein kinase erbB-2 (ERBB2, Homo sapiens, UniProt P04626)

With `O=C(CSc1nc2nccnc2c(=O)n1CCc1ccccc1)Nc1nccs1` the inhibition was -11% (enzyme activity, inhibitor; 10 µM).
With `CN(C)C(=O)Cn1cc(-c2nc([C@@](C)(c3ccc(-c4cnc(N)nc4)cc3)C3CC3)no2)cn1` the remaining binding was 100% (cell-free assay, competition with immobilised ligand; 1 µM).
The remaining signal of `C#Cc1cccc(Nc2ncnc3cc(OCCOC)c(OCCOC)cc23)c1` is reported as 52.8% (cell-free assay; 0.5 µM).
`CS(=O)(=O)N1CCCC(NC(=O)[C@H](CCC2CCCCC2)NC(=O)c2ccc(CNc3ncnc4c3nnn4-c3ccccc3)cc2)C1` (some centres unmarked) has a remaining binding of 100% (cell-free assay, competition with immobilised ligand; 0.1 µM).
The remaining signal of `O=C1NC(=O)c2cc(Nc3ccc(F)cc3)c(Nc3ccc(F)cc3)cc21` is reported as 107% (cell-free assay; 0.5 µM).
`C[C@H](c1ccc(F)cc1)N(Cc1cccc(C(=O)O)c1)C(=O)c1cnc2ccccc2c1` gave a remaining binding of 100% (cell-free assay, competition with immobilised ligand; 1 µM).
For `CN1CC(Oc2cnc(C#N)cc2-c2ccn3nc(NC(=O)C4CC4)cc3c2)C1`, the inhibition was -3% (enzyme activity, inhibitor; 1 µM).
The inhibition of `CCCCNc1ncc2c(-c3ccc(F)cc3)nn(C[C@H]3CC[C@H](N)CC3)c2n1` is reported as 77.8% (target engagement in cells, inhibitor, chemoproteomics; 20 mM).
For `CC(=O)N1CCC(c2ccc(C(=O)NC3=NCCN3)cc2C(F)(F)F)CC1`, the remaining binding was 100% (cell-free assay, competition with immobilised ligand; 1 µM).
`C=CC(=O)Nc1cc(Nc2nccc(Nc3cc(Cl)c(F)cc3C(C)(C)O)n2)c(OC)cc1N1CC[C@@H](N(C)C)C1` gave an inhibition of 73% (enzyme activity, inhibitor; 1 µM).
With `COc1ccc(COc2ccc(Cc3cnc(N)nc3N)cc2OC)cc1` the remaining signal was 106% (cell-free assay; 0.5 µM).
`CC(C)(O)[C@H]1CC[C@H](Nc2ccc3ncc(-c4cccc(C(F)(F)F)c4)n3n2)CC1` has a remaining activity of 92% (enzyme activity, inhibitor; 1 µM).
With `O=C(NCc1ncc(C(F)(F)F)cc1Cl)c1ccc2c(c1)C1(CCS(=O)(=O)CC1)[C@H](C1CC1)N2S(=O)(=O)c1ccc(F)cc1` the remaining binding was 100% (cell-free assay, competition with immobilised ligand; 1 µM).
`Oc1ccc(-c2nc(-c3ccncc3)c(-c3ccc(F)cc3)[nH]2)cc1` has a remaining signal of 95.5% (cell-free assay; 0.5 µM).
For `CCCS(=O)(=O)Nc1ccc(F)c(C(=O)c2c[nH]c3ncc(-c4ccc(Cl)cc4)cc23)c1F`, the inhibition was < 10% (enzyme activity, inhibitor; 1 µM).
With `Cn1nc(C(F)(F)F)cc1-c1cnc(N2CCc3cc(S(=O)(=O)Nc4c(F)cc(Cl)cc4F)cc(N4CCCC4=O)c32)nc1` the remaining binding was 79% (cell-free assay, competition with immobilised ligand; 1 µM).
`Cc1ccc(NC(=O)c2ccc(CN3CCN(C)CC3)cc2)cc1Nc1nc(-c2cccnc2)cs1` gave a remaining signal of 103% (cell-free assay; 0.5 µM).
For `Cc1cc(NC(=O)c2cccc3cc(-c4cccc5[nH]nc(N)c45)ccc23)ccc1F`, the activity vs control was 108% (enzyme activity, inhibitor; 0.1 µM).
`COc1cc2ncnc(Nc3ccc(Oc4ccccc4)c(C)c3C)c2cc1OC` gave an inhibition of 76% (enzyme activity, inhibitor; 1 µM).
`COc1cc(Nc2c(C#N)cnc3cc(OCCCN4CCN(C)CC4)c(OC)cc23)c(Cl)cc1Cl` has a remaining signal of 32.9% (cell-free assay; 0.5 µM).
`Cc1sc(C(=O)NC2COC2)cc1-n1cc(NC(=O)Nc2c(F)cccc2Cl)cn1` has a remaining activity of 64.1% (enzyme activity, inhibitor; 10 µM).
`CC/C(=N\NC(=O)NCc1cccc(O)c1)c1ccc(O)c(C)c1O` gave an inhibition of 0.8% (enzyme activity, inhibitor; 0.1 µM).
With `COc1cc2nccc(Oc3ccc(NC(=O)c4c5n(n(-c6ccc(F)cc6)c4=O)CCCC5)cc3)c2cc1OC` the inhibition was -1% (enzyme activity, inhibitor; 0.1 µM).
For `C[C@@H]1CN(c2cc(-c3nn(C)c4ccc(OC5(C)CC5)cc34)ncn2)C[C@H](C)O1`, the remaining binding was 80% (cell-free assay, competition with immobilised ligand; 1 µM).
With `CC(C)(C)c1nc2c(s1)c1nc(N)ncc1c1ccc(NS(=O)(=O)c3c(F)cccc3F)c(F)c12` the remaining activity was 109% (enzyme activity, inhibitor, radiometric; 1 µM).
`c1ccc(CNc2nc(N3CCOc4ccccc43)nc3c2CCCC3)cc1` gave an inhibition of 0.8% (target engagement in cells, inhibitor, chemoproteomics; 20 mM).
